Experimental findings from ChEMBL document CHEMBL1799973, “Design, synthesis, and cytotoxic evaluation of acyl derivatives of 3-aminonaphtho[2,3-b]thiophene-4,9-dione, a quinone-based system” (J Med Chem, 2011) are described below.

The test system of data set [1] is MCF7. Kind of data set: Cytotoxicity against human MCF7 cells. The data set is classed as functional, cell-based. A digest of the protocol: (§1)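 MTT read-out. Cells grown at 37 °C in DMEM with 10 mM glucose, 10% fetal calf serum, penicillin/streptomycin and 2 mmol/L glutamine. Seeded at 10^5 cells per well and left 24 h to attach, then compound added over a range of concentrations and cells grown 24 or 48 h. MTT at 1 mg/mL for 2 h at 37 °C in the dark, formazan dissolved in DMSO, OD read at 550 nm. Values are % of vehicle control (0.5% DMSO); IC50 by linear and polynomial regression; triplicate.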

Data set [2] in a line: Antitumor activity against human MDA231 cells after 24 to 48 hrs by MTT assay. The data set is classed as functional, cell-based. Conditions: MDA-MB-231. In a few lines: as §1
The test system of the next data set is SW-620. Briefly: Antitumor activity against human SW620 cells after 24 to 48 hrs by MTT assay. The data set is classed as functional, cell-based. A digest of the protocol:
as §1

In a further data set the test system is U-937. Briefly: Antitumor activity against human U937 cells after 24 to 48 hrs by MTT assay. The data set is classed as functional, cell-based. In a few lines:
as §1

Another data set has as its system MDA-MB-435. Kind of data set: Antitumor activity against human MDA-MB-435 cells after 24 to 48 hrs by MTT assay. The data set is classed as functional, cell-based. In a few lines: (§2)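 MTT read-out. Cells grown at 37 °C in DMEM with 10 mM glucose, 10% fetal calf serum, penicillin/streptomycin and 2 mmol/L glutamine. Seeded at 10^5 cells per well and left 24 h to attach, then compound added over a range of concentrations and cells grown 24 or 48 h. MTT at 1 mg/mL for 2 h at 37 °C in the dark, formazan dissolved in DMSO, OD read at 550 nm.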

Another data set deals with SK-MEL-28. Briefly: Antitumor activity against human SK-MEL-28 cells after 24 to 48 hrs by MTT assay. It counts as functional, cell-based. A digest of the protocol: as §1
Data set [3] in a line: Antitumor activity against human IGROV cells after 24 to 48 hrs by MTT assay. The data set is classed as functional, cell-based. A digest of the protocol: as §2
For a further data set, the system named is SF-295. Briefly: Antitumor activity against human SF295 cells after 24 to 48 hrs by MTT assay. It counts as functional, cell-based. A digest of the protocol: as §1
The subject of a further data set is SNB-19. Kind of data set: Antitumor activity against human SNB19 cells after 24 to 48 hrs by MTT assay. The data set is classed as functional, cell-based. In a few lines:
as §1

The test system of a further data set is COLO 205. Kind of data set: Antitumor activity against human COLO205 cells after 24 to 48 hrs by MTT assay. It counts as functional, cell-based. In a few lines:
as §1

The test system of the next data set is HT-29. Kind of data set: Antitumor activity against human HT-29 cells after 24 to 48 hrs by MTT assay. It counts as functional, cell-based. A digest of the protocol:
as §1

Data set [4] has as its system Caco-2. Briefly: Antitumor activity against human undifferentiated Caco2 cells after 24 to 48 hrs by MTT assay. It counts as functional, cell-based. In a few lines:
as §1

The test system of data set [5] is Caco-2. Briefly: Antitumor activity against human differentiated Caco2 cells after 24 to 48 hrs by MTT assay. The data set is classed as cell-based. A digest of the protocol:
as §1

Data set [6] deals with Caco-2. Kind of data set: Selectivity index, ratio IC50 for undifferentiated human Caco2 cells to IC50 for differentiated human Caco2 cells. It counts as functional. In a few lines: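 Ratio of MTT IC50 in undifferentiated to differentiated Caco-2 cells. MTT conditions: 24 or 48 h exposure, formazan dissolved in DMSO, read at 550 nm, IC50 by regression, triplicate.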
In data set [7] the test system is MCF7. Kind of data set: Drug uptake in human MCF7 cells assessed as nuclear localization at 50 nM after 30 mins by confocal microscopic analysis. Conditions: mcf7, 0.5 h, 0.05 µM. The data set is classed as ADME, cell-based. A digest of the protocol: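 Imaging in MCF-7 cells by confocal microscopy with 50 nM labeled compound. Cells fixed in paraformaldehyde for 30 min at 4 °C, permeabilized with Triton X-100 for 30 min at 4 °C, and nuclei stained with Hoechst 33342. Images taken with a 63× oil objective.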

Data set [8] is filed under the species Homo sapiens. Kind of data set: Inhibition of human topoisomerase 2-mediated relaxation of supercoiled pBR322 DNA relaxation after 6 mins by agarose gel electrophoresis.
Data set [9] deals with Nucleic Acid. Kind of data set: Binding affinity to poly(dG-dC).poly(dG-dC) DNA assessed as compound/DNA complex formation at 1 mM by STD NMR spectrophotometric analysis. The data set is classed as nucleic-acid assay. In a few lines: (§3)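 Ligand at 1.0 mM with poly(dG-dC)·poly(dG-dC) at 50 μM (as phosphate groups), a 20:1 ligand excess, in H2O/D2O 9:1 with 100 mM phosphate-buffered saline, pH 7.1. Water suppressed by DPFGSE. STD effects taken relative to a reference spectrum with off-resonance saturation at δ −16 ppm, 2 s saturation, typically 512 scans. WaterLOGSY spectra recorded with and without DNA.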

Data set [10] concerns Nucleic Acid. Kind of data set: Binding affinity to poly(dG-dC).poly(dG-dC) DNA assessed as compound/DNA complex formation at 1 mM by WaterLOGSY NMR spectrophotometric analysis. The data set is classed as nucleic-acid assay. A digest of the protocol:
as §3

Data set [11] concerns Nucleic Acid. Briefly: Binding affinity to DNA assessed as binding mode index by measuring aliphatic signals by DF-STD spectrophotometric analysis. The data set is classed as nucleic-acid assay. In a few lines: (§4)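 DF-STD NMR on poly(dG-dC)·poly(dG-dC) in H2O/D2O 9:1 with 100 mM phosphate-buffered saline, pH 7.1. Ligand 1.0 mM; DNA 50 μM as phosphate (20:1 ligand excess). Saturation is centred on the aromatic or low-field aliphatic region for 2 s, with a reference off-resonance at δ −16 ppm and 512 scans. The binding mode index is the relative response of ligand protons to base versus sugar/backbone saturation.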

Data set [12] concerns Nucleic Acid. Briefly: Binding affinity to DNA assessed as binding mode index by measuring aromatic signals by DF-STD spectrophotometric analysis. It counts as nucleic-acid assay. A digest of the protocol: as §4
Data set [13] relates to Caco-2. Briefly: Cell cycle arrest in human Caco2 cells assessed as accumulation at G1 phase at 1 uM after 48 hrs by propidium iodide staining based flow cytometric analysis (reference value: 42%). It counts as functional.
Data set [14] concerns Caco-2. Briefly: Cell cycle arrest in human Caco2 cells assessed as accumulation at G2/M phase at 1 uM after 48 hrs by propidium iodide staining based flow cytometric analysis (reference value: 21%). The data set is classed as functional.
Data set [15] deals with Caco-2. Kind of data set: Cell cycle arrest in human Caco2 cells assessed as accumulation at S phase at 1 uM after 48 hrs by propidium iodide staining based flow cytometric analysis (reference value: 36%). It counts as functional.
Data set [16] concerns Caco-2. Briefly: Induction of cyclin A expression in human Caco2 cells at 1 uM after 48 hrs by Western blot analysis. It counts as functional. A digest of the protocol:
(§5)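 Caco-2 cells treated for 48 h (1 or 5 μM for Hsp27; 1 μM for cyclin A). Lysed in ice-cold 50 mM Tris, 150 mM NaCl, 10 mM EDTA, 1% Triton with protease inhibitors. Equal protein run on 8–12% SDS-PAGE and transferred to nitrocellulose. Primary antibody overnight in TBS/Tween/1% milk, then HRP secondary; bands detected by ECL.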

Data set [17] relates to Caco-2. Kind of data set: […] of cell differentiation in human Caco2 cells assessed as increase in ALP activity at 10 uM after 48 hrs. The data set is classed as functional. Also noted: scale not given: the % may be the effect or the level left. A digest of the protocol: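 Caco-2 cells cultured 48 h with 0, 1, 5 or 10 μM compound. Attached and floating cells washed and lysed in 0.25% sodium deoxycholate. ALP activity measured with a diagnostic ALP reagent and protein by Bradford microassay. Activity expressed as units per mg protein, as a differentiation marker.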

Data set [18] concerns Caco-2. Kind of data set: Increase in Hsp27 protein expression in human Caco2 cells at 1 uM after 48 hrs by Western blot analysis. The data set is classed as functional, cell-based. In a few lines:
as §5

In data set [19] the test system is Caco-2. Briefly: Increase in Hsp27 protein expression in human Caco2 cells at 5 uM after 48 hrs by Western blot analysis. The data set is classed as functional, cell-based. In a few lines: as §5
Data set [20] in a line: Cardiotoxicity in rat H9c2 cells assessed as cell viability at 1 uM up to 120 hrs by MTT assay. The data set is classed as toxicity, cell-based. Conditions: read-out: Activity. A digest of the protocol:
(§6)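 Rat H9C2 cardiomyoblasts, passages 4–10, grown at 37 °C in DMEM with FBS, glutamine and penicillin/streptomycin. Plated at 2000 cells/well in quadruplicate and given compound at 1 μM for the indicated times. MTT reagent added for 2 h in the incubator, then absorbance read at 570 nm. Data are mean ± SD.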

The species named for data set [21] is Homo sapiens. Briefly: Inhibition of human topoisomerase 2-mediated relaxation of supercoiled pBR322 DNA relaxation at 5 uM after 6 mins by agarose gel electrophoresis. In a few lines: (§7)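 Compound at 5 or 10 μM. Run 6 min at 37 °C and stopped with EDTA/SDS/glycerol dye. Products run on 1% agarose in 0.5× TBE at 4 V/cm for 1 h, stained with ethidium bromide, bands quantified.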

For data set [22], the species on record is Homo sapiens. Kind of data set: Inhibition of human topoisomerase 2-mediated relaxation of supercoiled pBR322 DNA relaxation at 10 uM after 6 mins by agarose gel electrophoresis. A digest of the protocol:
as §7

The species entered for data set [23] is Homo sapiens. Kind of data set: Inhibition of human topoisomerase 2-mediated relaxation of supercoiled pBR322 DNA relaxation at 0.04 to 0.92 uM after 6 mins by agarose gel electrophoresis.
The next data set concerns H9c2. Briefly: Cardiotoxicity in rat H9c2 cells at 1 uM measured up to 120 hrs by MTT assay. The data set is classed as toxicity, cell-based. Conditions: h9c2, 120 h. A digest of the protocol: as §6

Active and inactive are the calls of the source. The rule behind the calls is not given here.

Regarding `CCN(CC)CCC(=O)Nc1csc2c1C(=O)c1ccccc1C2=O.Cl`, the IC50 stood at 500 nM in the data set with MCF7 [1]; 2500 nM in data set [2]; 1500 nM in the data set with SW-620; 1100 nM with U-937; 500 nM in the data set on MDA-MB-435; 600 nM in the data set with SK-MEL-28. Moreover, the IC50 in data set [3] is 2500 nM; with SF-295, 600 nM; in the data set on SNB-19, 700 nM; in the data set with COLO 205, 900 nM; in the data set with HT-29, 800 nM; with Caco-2 [4], 1000 nM. Inhibition with Caco-2 [5] was half-maximal at 4100 nM (IC50). Further, the “Ratio IC50” value in the data set on Caco-2 [6] was found to be 0.25. Moreover, in the data set with MCF7 [7], the Drug uptake result is recorded as “Active”. Besides, the inhibition entry in the data set filed under Homo sapiens [8] is “Dose-dependent effect”. Besides, the outcome in the data set on Nucleic Acid [9], in the data set with Nucleic Acid [10] and in the data set on Caco-2 [18] was Active. Moreover, the Activity with Nucleic Acid [11] was 0.86; with Nucleic Acid [12], 1.35; in the data set with Caco-2 [13], 29%; with Caco-2 [14], 28%; with Caco-2 [15] it was 41%; with Caco-2 [17], >180%. Moreover, the outcome with Caco-2 [16] and in the data set on Caco-2 [19] was inactive. For the same molecule, in data set [20], the viability at 120 h, 1 µM was 74%.
Regarding `COc1cccc2c1C(=O)c1c(O)c3c(c(O)c1C2=O)C[C@@](O)(C(=O)CO)C[C@@H]3O[C@H]1C[C@H](N)[C@H](O)[C@H](C)O1` [DOXORUBICIN], the half-maximal inhibitory concentration (IC50) in data set [2] is 1130 nM; in the data set with SW-620, 120 nM; with U-937, 930 nM; in the data set on SK-MEL-28 it was 600 nM; with SF-295, 4400 nM; in the data set on SNB-19 it was 800 nM. In addition, the concentration for half-maximal inhibition (IC50) with COLO 205 is 1500 nM; in the data set on HT-29, 1100 nM; with Caco-2 [4] it was 6700 nM; in the data set on Caco-2 [5] it was 600 nM. Moreover, the inhibition result in the data set filed under Homo sapiens [21], in the data set listed under Homo sapiens [22] and in the data set filed under Homo sapiens [23] was “Active” each time. For the same molecule, the Activity result in the data set on H9c2 is given as “Toxic”.
